Active and inactive are the calls of the source. The rule behind the calls is not given here.
Assays:
[1] = target: T1, 17-beta-hydroxysteroid dehydrogenase type 1 (Homo sapiens, UniProt P14061); experiment: Inhibition of human recombinant 17beta-HSD1 expressed in HEK293 cell lysate assessed as conversion of radiolabeled estrone to estradiol; assay type: cell-free
T1 sequence (P14061 whole entry): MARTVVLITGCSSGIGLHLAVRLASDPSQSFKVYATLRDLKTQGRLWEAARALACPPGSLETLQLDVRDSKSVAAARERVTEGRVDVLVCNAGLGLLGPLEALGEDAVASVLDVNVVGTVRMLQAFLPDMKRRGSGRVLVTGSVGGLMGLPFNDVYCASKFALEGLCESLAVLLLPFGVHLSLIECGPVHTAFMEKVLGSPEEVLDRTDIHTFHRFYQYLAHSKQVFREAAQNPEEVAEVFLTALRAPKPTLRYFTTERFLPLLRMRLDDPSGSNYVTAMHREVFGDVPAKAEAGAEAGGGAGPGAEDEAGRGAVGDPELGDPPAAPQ
Procedure, shortened: (§1)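 HEK-293 cells transiently transfected with human 17β-HSD1 by calcium phosphate were harvested 48 h later, and the pellets were frozen at -70 °C. Pellets were resuspended in 50 mM potassium phosphate, 20% glycerol and 1 mM EDTA. Conversion of 200 nM radiolabeled estrone to estradiol was measured immediately with 500 µM NADPH. […] DMSO was ≤0.1%. Values are mean ± SD from three independent experiments.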

[2] = target: T2, 17-beta-hydroxysteroid dehydrogenase type 2 (Homo sapiens, UniProt P37059); experiment: Inhibition of human recombinant 17beta-HSD2 expressed in HEK293 cell lysate assessed as conversion of radiolabeled estrone to estradiol; assay type: cell-free
T2 sequence (P37059 whole entry): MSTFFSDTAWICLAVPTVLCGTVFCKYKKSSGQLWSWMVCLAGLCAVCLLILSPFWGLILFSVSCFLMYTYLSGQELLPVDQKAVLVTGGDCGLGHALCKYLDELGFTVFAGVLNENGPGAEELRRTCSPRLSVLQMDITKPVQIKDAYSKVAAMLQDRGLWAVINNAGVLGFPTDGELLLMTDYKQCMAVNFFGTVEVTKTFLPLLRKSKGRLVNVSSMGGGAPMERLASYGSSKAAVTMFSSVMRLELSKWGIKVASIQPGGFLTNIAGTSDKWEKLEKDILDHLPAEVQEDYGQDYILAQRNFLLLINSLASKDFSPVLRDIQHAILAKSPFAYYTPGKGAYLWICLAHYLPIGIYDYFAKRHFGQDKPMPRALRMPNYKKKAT

[3] = target: T3, 17-beta-hydroxysteroid dehydrogenase type 2 (Homo sapiens) (UniProt P37059); experiment: Inhibition of human recombinant 17beta-HSD2 expressed in HEK293 cell lysate assessed as conversion of radiolabeled estrone to estradiol at 40 uM; assay type: cell-free; parameters: scale not given: the % may be the effect or the level left
T3 sequence (whole entry): T2 sequence (P37059 whole entry)

[4] = target: T4, 17-beta-hydroxysteroid dehydrogenase type 1 (Homo sapiens) (UniProt P14061); experiment: Inhibition of human recombinant 17beta-HSD1 expressed in HEK293 cell lysate assessed as conversion of radiolabeled estrone to estradiol at 20 uM; assay type: cell-free; parameters: scale not given: the % may be the effect or the level left; procedure, shortened: as §1
T4 sequence (whole entry): T1 sequence (P14061 whole entry)

[5] = target: T5, 11-beta-hydroxysteroid dehydrogenase 1 (Homo sapiens, UniProt P28845); experiment: Inhibition of human recombinant 11beta-HSD1 expressed in HEK293 cell lysate assessed as conversion of radiolabeled estrone to estradiol at 20 uM; assay type: cell-free; parameters: scale not given: the % may be the effect or the level left
Target sequence in this assay (P28845 whole entry, looked up): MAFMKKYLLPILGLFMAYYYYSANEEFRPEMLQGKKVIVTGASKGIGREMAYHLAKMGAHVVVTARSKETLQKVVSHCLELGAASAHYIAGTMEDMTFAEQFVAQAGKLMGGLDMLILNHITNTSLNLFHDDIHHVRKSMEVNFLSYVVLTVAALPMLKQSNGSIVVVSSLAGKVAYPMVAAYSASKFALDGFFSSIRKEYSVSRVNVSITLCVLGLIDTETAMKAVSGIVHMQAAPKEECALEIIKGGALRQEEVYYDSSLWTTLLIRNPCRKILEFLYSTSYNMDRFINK

[6] = target: T3, 17-beta-hydroxysteroid dehydrogenase type 2 (Homo sapiens); experiment: Inhibition of human recombinant 17beta-HSD2 expressed in HEK293 cell lysate assessed as conversion of radiolabeled estrone to estradiol at 20 uM; assay type: cell-free; parameters: scale not given: the % may be the effect or the level left
[7] = target: T6, 17-beta-hydroxysteroid dehydrogenase type 3 (Homo sapiens) (UniProt P37058); experiment: Inhibition of human recombinant 17beta-HSD3 expressed in intact HEK293 cells assessed as conversion of androstenedione to testosterone at 20 uM; assay type: cell-based; parameters: scale not given: the % may be the effect or the level left
T6 sequence (whole entry): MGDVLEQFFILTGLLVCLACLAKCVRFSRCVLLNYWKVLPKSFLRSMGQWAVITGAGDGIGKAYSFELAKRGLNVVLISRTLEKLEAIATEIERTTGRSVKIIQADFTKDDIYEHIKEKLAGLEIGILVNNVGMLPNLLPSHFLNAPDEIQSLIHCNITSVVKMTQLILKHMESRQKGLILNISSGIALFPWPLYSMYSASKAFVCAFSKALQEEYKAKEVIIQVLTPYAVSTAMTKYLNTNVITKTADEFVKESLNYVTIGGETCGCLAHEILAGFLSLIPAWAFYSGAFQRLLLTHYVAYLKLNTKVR
Procedure, shortened: (§2)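 17β-HSD3 or 17β-HSD5 was transiently expressed in HEK-293 cells. Conversion of androstenedione to testosterone was measured in intact cells without added cofactor. Compounds were tested at 20 µM, with final DMSO ≤0.1%. Values are mean ± SD from three independent experiments.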

[8] = target: T7, Aldo-keto reductase family 1 member C3 (Homo sapiens) (UniProt P42330); experiment: Inhibition of human recombinant 17beta-HSD5 expressed in intact HEK293 cells assessed as conversion of androstenedione to testosterone at 20 uM after 24 hrs; assay type: cell-based; parameters: scale not given: the % may be the effect or the level left; procedure, shortened: as §2
T7 sequence (whole entry): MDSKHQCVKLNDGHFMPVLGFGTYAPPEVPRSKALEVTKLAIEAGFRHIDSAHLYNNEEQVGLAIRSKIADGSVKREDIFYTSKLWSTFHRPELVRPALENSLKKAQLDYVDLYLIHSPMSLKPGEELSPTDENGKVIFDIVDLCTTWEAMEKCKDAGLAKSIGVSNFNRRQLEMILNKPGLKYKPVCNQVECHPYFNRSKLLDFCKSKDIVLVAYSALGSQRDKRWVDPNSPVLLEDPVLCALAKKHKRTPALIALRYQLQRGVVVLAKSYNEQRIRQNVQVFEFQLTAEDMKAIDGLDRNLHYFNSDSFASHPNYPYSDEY

[9] = target: T5, 11-beta-hydroxysteroid dehydrogenase 1; experiment: Inhibition of human recombinant 11beta-HSD1 expressed in HEK293 cell lysate assessed as conversion of radiolabeled estrone to estradiol; assay type: cell-free
Target sequence in this assay (P28845 whole entry): as the sequence (P28845 whole entry, looked up) above

Row | Structure (SMILES) | IC50 [1] [µM] | IC50 [2] [µM] | Activity [3] [%] | Activity [4] [%] | Activity [5] [%] | Activity [6] [%] | Activity [7] [%] | Activity [8] | IC50 [9] [µM] | Ki [1] [µM]
1 | O=c1cc(-c2ccc(O)cc2)oc2cc(O)cc(O)c12 [APIGENIN] | 0.71 | > 20 | 25.2 | 10 |  |  |  |  |  | 
2 | O=c1cc(-c2ccccc2)oc2cc(O)ccc12 [7-HYDROXYFLAVONE] | 5.25 | > 20 | 23.1 | 16 |  |  |  |  |  | 
3 | Cc1cc(/C=N/NC(=O)C(O)(c2ccccc2)c2ccccc2)c(C)n1-c1ccc(O)cc1 |  |  |  | 73 | 90 | 113 | 76 | inactive |  | 
4 | O=S(=O)(Nc1ccccc1)c1ccc2c(c1)Cc1cc(S(=O)(=O)Nc3ccccc3)ccc1-2 |  |  |  | 75 | 56 | 76 | 80 | inactive |  | 
5 | O=c1c(-c2ccc(O)cc2)coc2cc(O)cc(O)c12 [GENISTEIN] | 2.21 |  | 15.7 | 17 |  |  |  |  |  | 
6 | Cc1cc(OCCOc2ccc(N)cc2)ccc1N1C(N)=NC(N)=NC1(C)C |  |  |  | 84 | 99 | 59 | 99 | inactive |  | 
7 | O=C1C[C@@H](c2ccc(O)cc2)Oc2cc(O)cc(O)c21 [NARINGENIN] | 4.96 | 14.4 | 12.6 | 17.2 |  |  |  |  |  | 
8 | COc1ccc([C@@H]2CC(=O)c3c(O)cc(O)cc3O2)cc1O |  |  | 36.4 | 44 |  |  |  |  |  | 
9 | O=C1CC(c2ccccc2O)Oc2ccccc21 (stereo not drawn) |  |  | 50.7 | 95 |  |  |  |  |  | 
10 | COc1ccc(-c2coc3cc(O)cc(O)c3c2=O)cc1 [BIOCHANIN] |  | 9.9 | 10.1 | 45 |  |  |  |  |  | 
11 | COC(C(=O)Nc1ccc(-c2ccc(NC(=O)C(OC)c3ccccc3)c(C)c2)cc1C)c1ccccc1 (stereo not drawn) |  |  |  | 84 | 110 | 59 | 96 | inactive |  | 
12 | CCCCN(C)C(=O)CCCCCS[C@@H]1C[C@@H]2[C@H](CC[C@]3(C)[C@@H](O)CC[C@@H]23)c2ccc(O)cc21 | 0.17 |  |  |  |  |  |  |  |  | 
13 | CCOc1cc(/C=N/NC(=O)c2ccccn2)c(Br)c(Br)c1O |  |  |  | 88 | 68 | 55 | 95 | inactive |  | 
14 | C[C@]12CC[C@@H]3c4ccc(OC5CCCCO5)cc4CC[C@H]3[C@@H]1CC[C@@H]2O (stereo partly drawn) |  |  |  | 74 | 365 | 90 | 57 | inactive | 20 | 
15 | C[C@]12CC[C@@H]3c4ccc(O)cc4CC[C@H]3[C@@H]1C[C@H](CCCCCCCCC(=O)OC[C@H]1O[C@@H](n3cnc4c(N)ncnc43)[C@H](O)[C@@H]1O)[C@@H]2O |  |  |  |  |  |  |  |  |  | 0.003
16 | Cc1cc(-c2ccc(NS(=O)(=O)c3ccccc3)c(C)c2)ccc1NS(=O)(=O)c1ccccc1 |  |  |  | 64 | 101 | 56 | 92 | inactive |  | 
17 | O=c1cc(-c2ccccc2)oc2ccccc12 |  |  | 63.9 | 94 |  |  |  |  |  | 

Row | Structure (SMILES) | IC50 [1] [µM] | IC50 [2] [µM] | Activity [3] [%] | Activity [4] [%] | Activity [5] [%] | Activity [6] [%] | Activity [7] [%] | Activity [8] | IC50 [9] [µM] | Ki [1] [µM]
18 | CCOP(=O)(Nc1ccc2c(c1)Cc1c-2cc(Cl)c(NC(C)=O)c1Cl)OCC |  |  |  | 90 | 87 | 79 | 86 | 84% |  | 
19 | COc1c2c(cc3c1C1Oc4c(ccc(O)c4CC=C(C)C)C1CO3)OC(C)(C)C=C2 (stereo not drawn) | 19 |  |  | 54 | 96 | 86 | 55 | inactive |  | 
20 | O=C1CC(c2ccc(O)cc2)Oc2ccccc21 (stereo not drawn) |  |  | 63.6 | 99 |  |  |  |  |  | 
21 | O=S1OCC2C(CO1)C1(Cl)C(Cl)=C(Cl)C2(Cl)C1(Cl)Cl (stereo not drawn) [ENDOSULFAN] | 48.2 |  | 51.1 | 25 |  |  |  |  |  | 
22 | Cc1c(/C=N/N=C2\CC[C@H]3[C@@H]4CCc5cc(O)ccc5[C@H]4CC[C@]23C)cnn1C | 33 |  |  | 34 | 81 | 63 | 75 | inactive |  | 
23 | Cc1cc2c(C(C)C)c(O)c(O)c(C=O)c2c(O)c1-c1c(C)cc2c(C(C)C)c(O)c(O)c(C=O)c2c1O |  |  | 64.8 | 60 |  |  |  |  |  | 
24 | CC1(C)[C@@H](O)CC[C@]2(C)[C@H]3C(=O)C=C4[C@@H]5C[C@@](C)(C(=O)O)CC[C@]5(C)CC[C@@]4(C)[C@]3(C)CC[C@@H]12 |  |  | 24.5 | 53 |  |  |  |  |  | 
25 | CCOc1cc(CNC2C(C)=NN=C2S)cc(Br)c1OCC(=O)NC1CCCCC1 (stereo not drawn) |  |  |  | 70 | 16 | 105 | 19 | inactive | 6.2 | 
26 | O=C1CC(c2ccccc2)Oc2ccccc21 (stereo not drawn) |  |  | 70.7 | 110 |  |  |  |  |  | 
27 | O=c1c(O)c(-c2ccc(O)cc2)oc2cc(O)cc(O)c12 [KAEMPFEROL] | 1.05 | 0.36 | 4.83 | 13 |  |  |  |  |  | 
28 | CCCCC(=O)Nc1sc2c(c1C(=O)OCC)CCC(/C=N/O)=C2Cl |  |  |  | 76 | 106 | 48 | 89 | inactive |  | 
29 | O=c1c(-c2ccc(O)cc2)coc2cc(O)ccc12 |  |  | 58.3 | 35 |  |  |  |  |  | 
30 | O=c1cc(-c2ccccc2)oc2cc(O)cc(O)c12 |  |  | 32.8 | 34 |  |  |  |  |  | 
31 | O=c1c(O)c(-c2ccc(O)c(O)c2)oc2cc(O)cc(O)c12 [QUERCETIN] |  | 1.54 | 6.07 | 65 |  |  |  |  |  | 
32 | Cc1ccc(S(=O)(=O)N/N=C2\C=C[C@H]3[C@@H]4CC=C5C[C@@H](O)CC[C@]5(C)[C@H]4CC[C@]23C)cc1 | 47 |  |  | 63 | 9 | 97 | 69 | 45% | 3.8 | 
33 | O=C1CC(c2ccccc2)Oc2ccc(O)cc21 (stereo not drawn) |  |  | 42.5 | 102 |  |  |  |  |  | 
34 | CCOc1cc(/C=N/NC(N)=O)c(Br)c(Br)c1OCC(=O)Nc1ccc(C)cc1 | 5.7 |  |  | 16 | 70 | 76 | 96 | inactive | > 50 | 
